# TAAR1 ag: human TAAR1 agonism; Q96RJ0; CHO RD-HGA16 TAAR1, Fluo-8 calcium fluorescence; vehicle wells 0%, saturating PEA agonist 100%; activation, % at 3 µM; actives 0.99% (n = 360,000); AID 624467;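 active = activation above the mean activation of all test compounds in the run plus 3 SD, cut at about 38% in these data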
#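 System: CHO RD-HGA16 cells carrying human TAAR1 plus Gα16; Incubation: 17-24 h seeding, 75 min 37 °C dye, 30 min RT; Measured by: Fluo-8 fluorescence, 5 s baseline then 140 s kinetic read; Control set: DMSO and PEA EC100; Replication: single well for each compound.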
# GPR7 antagonist: blocks human GPR7 receptor signaling; AID 1861; GPR7-expressing cells, fluorescence antagonist assay; inhibition, % at 4.4 µM; P48145; actives 1.1% (n = 290,000); in the data active = inhibition above about 16%, passing the limit was not always enough;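 also: cells stimulated with the agonist NPW; 0% = agonist with vehicle and 100% = vehicle without agonist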
# OX1R antag-1: antagonists of human orexin 1 receptor (OX1R). O43613. OX1R-expressing cells, FRET antagonist read-out. inhibition, % at 6.6 µM. actives 1.8% (n = 330,000). AID 485270; in the data active = inhibition mostly above about 38%, no sharp cut-off; inactive = mostly below about 40%;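 also: 0% = agonist challenge alone and 100% = reference antagonist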
# Target sequence (O43613 whole entry, looked up): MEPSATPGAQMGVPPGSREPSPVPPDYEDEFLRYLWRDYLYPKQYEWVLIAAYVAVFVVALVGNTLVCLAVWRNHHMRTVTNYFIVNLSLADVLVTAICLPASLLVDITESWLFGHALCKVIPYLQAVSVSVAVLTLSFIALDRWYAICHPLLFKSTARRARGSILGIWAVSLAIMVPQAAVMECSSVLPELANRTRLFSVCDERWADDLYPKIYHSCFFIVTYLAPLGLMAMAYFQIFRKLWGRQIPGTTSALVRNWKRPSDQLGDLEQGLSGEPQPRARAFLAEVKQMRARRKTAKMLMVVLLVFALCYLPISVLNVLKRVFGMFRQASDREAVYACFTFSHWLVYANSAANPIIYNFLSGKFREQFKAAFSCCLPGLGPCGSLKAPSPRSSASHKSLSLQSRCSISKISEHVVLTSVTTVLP
# OX1R antag-2: antagonists of human orexin 1 receptor; CHO/OX1R cells, Fluo-8 calcium fluorescence, orexin A; inhibition, % at 5 µM; actives 0.43% (n = 330,000); O43613;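 active = inhibition above its plate's threshold, mean inhibition of all tested compounds on the plate plus 3 SD, cut at about 37% in these data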;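 also: 0% = orexin A challenge wells and 100% = SB-334867-A antagonist wells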
# TAAR1 antag: antagonists of human TAAR1; Q96RJ0; CHO RD-HGA16 TAAR1, Fluo-8 calcium fluorescence, antagonist; inhibition, % at 3 µM; actives 1.5% (n = 360,000); AID 624466;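 active = inhibition above a per-plate cutoff, the mean inhibition of test compounds on that plate plus 3 SD, cut at about 49% in these data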;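 also: 0% = DMSO plus EC80 beta-PEA response and 100% = DMSO alone without agonist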
#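 Test system – hTAAR1-expressing CHO RD-HGA16 cells, Gα16-coupled · Reagent – β-PEA at EC80 concentration, post-compound challenge · Compound dosing – 3 µM, single point · Timing – 140 s kinetic read after compound, 140 s after agonist · Detection – Fluo-8 intracellular calcium dye fluorescence, real-time kinetic reads · Control set – DMSO and EC80 PEA controls · Repeats – n of 1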
# CHO parental Ca: signal in parental CHO cells, OX1R antagonist counter-screen; parental CHO-K1, ATP-induced calcium, Fluo-8 fluorescence; actives 0.63% (n = 330,000); inhibition, % at 5.6 µM;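 active = inhibition above that plate's mean sample inhibition plus 3 SD, cut at about 26% in these data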;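 also: 0% = ATP-challenged DMSO wells and 100% = DMSO wells without ATP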
#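 Test system: untransfected parental CHO cell line. Compound: one dose, 5.6 µM nominal. Detection: intracellular calcium via Fluo-8 no-wash fluorescent dye. Measure: % inhibition. Benchmarks: ATP-challenged DMSO wells low, unchallenged DMSO wells high.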
# TAAR1 ag confirm: confirmation of human TAAR1 agonists | shares compounds with TAAR1 ag | CHO RD-HGA16 TAAR1, Fluo-8 calcium fluorescence; scaled: DMSO 0%, maximal phenethylamine 100% | activation, % at 3 µM | actives 82% (n = 2,400);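 active = activation above a cutoff set at the run's mean compound activation plus 3 SD, cut at about 39% in these data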
# Ga16 nonsel ag: nonselective agonist in parental cells, TAAR1 agonist counter-screen; actives 50% (n = 2,400); activation, % at 3 µM; shares compounds with TAAR1 ag; CHO-Ga16 parental, Fluo-8 calcium fluorescence; normalized to maximal ATP response, DMSO zero;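 active = activation above the run cutoff, the mean activation over all tested wells plus 3 SD, cut at about 12% in these data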;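 also: 0% = DMSO wells and 100% = maximal ATP response on the peak over basal ratio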
# TAAR1 desens: TAAR1 response desensitization, agonist counter-screen | inhibition, % at 3 µM | actives 46% (n = 2,400) | shares compounds with TAAR1 ag | CHO RD-HGA16 hTAAR1, Fluo-8 calcium, beta-PEA response inhibition;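 active = inhibition above the run cutoff, the mean inhibition of all test compounds plus 3 SD, cut at about 49% in these data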;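 also: beta-PEA stimulus applied at its EC80; loss of beta-PEA calcium signal after compound pretreatment read as receptor desensitization; 0% = DMSO with beta-PEA at EC80 and 100% = DMSO alone without agonist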
# Ga16 nonsel ant: nonselective Ga16 antagonism, counter-screen. shares compounds with TAAR1 ag. CHO-Ga16 ATP-induced calcium, Fluo-8 fluorescence. inhibition, % at 3 µM. AID 651952. actives 39% (n = 2,400);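 active = inhibition above the plate's mean compound inhibition plus 3 SD, computed per plate, cut at about 22% in these data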;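 also: 0% = EC80 ATP with DMSO and 100% = DMSO wells without ATP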
# * = called active by the depositor; nt = not tested or not shown. A selection: hits, their analogues and other compounds. The true share with any hit is near 4.6%.
SMILES,TAAR1 ag,GPR7 antagonist,OX1R antag-1,OX1R antag-2,TAAR1 antag,CHO parental Ca,TAAR1 ag confirm,Ga16 nonsel ag,TAAR1 desens,Ga16 nonsel ant
O=C(Nc1cccc(C(=O)O)c1)/C(=C/c1cccc([N+](=O)[O-])c1)NC(=O)c1cccc(Br)c1,-0.3,nt,51.4,-1.5,-17.1,-2.6,nt,nt,nt,nt
CCNC(=O)NC(=O)C(C)N1C(=O)NC(c2ccccc2)(c2ccccc2)C1=O (stereo not drawn),3.0,-16.7,2.6,-20.8,4.2,-25.8,nt,nt,nt,nt
O=C1NC(CCc2ccccc2)C(=O)N1CCOc1cccc(Br)c1 (stereo not drawn),59.1*,-4.5,15.5,-19.0,-13.8,-22.3,8.0,2.9,1.9,16.8
COC(=O)[C@H](NC(=O)c1cc([C@@H](NC(=O)OC(C)(C)C)C(C)C)sc1N)C(C)C,0.1,nt,nt,nt,-29.1,nt,nt,nt,nt,nt
c1ccc(COc2ccc(OCCCNC3CCCC3)cc2)cc1,53.4*,12.0,13.8,-18.2,3.0,2.5,78.7*,24.1*,49.2*,19.6
CCOC(=O)c1ccc(NS(=O)(=O)c2cc(-c3nnnn3CC)ccc2OC)cc1,12.3,4.0,7.7,-19.2,3.3,-16.1,nt,nt,nt,nt
COc1ccc2oc(C(=O)Nc3ccc(S(=O)(=O)N(C)C4CCN(C)CC4)cc3)c(C)c2c1,12.2,0.4,15.8,-1.4,6.4,2.3,nt,nt,nt,nt
Cc1cccc(NC2=NCC(=O)N2CCc2ccccc2)c1,86.2*,17.7,18.5,-16.2,51.2*,-11.8,106.2*,4.8,84.7*,1.8
O=C(N=Nc1c(O)[nH]c2c(Cl)cc(Cl)cc12)c1ccccc1O,1.8,nt,nt,nt,24.0,nt,nt,nt,nt,nt
Cc1ccccc1Cn1nnc(C(=O)Nc2cccc(C)c2C)c1N,65.9*,10.7,5.7,-11.1,10.5,-1.0,79.0*,31.0*,41.5,15.0
CC(Oc1ccc(Br)cc1)C(=O)Nc1ccc(S(=O)(=O)NC2=NCCCCC2)cc1 (stereo not drawn),95.1*,nt,nt,nt,71.5*,nt,119.4*,78.2*,80.7*,46.8*
COC(=O)C1=C(C)N(Cc2ccccc2C(F)(F)F)C(=NCc2ccc(C(F)(F)F)cc2)NC1CCc1ccccc1 (stereo not drawn),0.6,nt,nt,nt,-9.4,nt,nt,nt,nt,nt
CCCCCCCCN1C(=O)[C@@H](CC(=O)NCCc2ccccc2OC)C[C@@]2(C(=O)OC)C1=C[C@H](C(C)(C)C)O[C@@H]2C,75.1*,nt,nt,nt,15.7,nt,85.0*,0.4,52.4*,3.6
CC1(C)CC(=O)/C(=C(/O)Cc2ccccc2)C(=NCCc2ccccc2)C1,56.4*,-4.2,14.2,-39.8,-3.0,-25.6,70.7*,-0.1,47.4,2.3
CCOc1ccc(CCN2C(=S)N([C@@H](CC(C)C)CN3CCCC3CN3C(=S)NC[C@@H]3CC(C)C)C[C@@H]2Cc2ccccc2)cc1 (stereo partly drawn),0.0,nt,nt,nt,-19.8,nt,nt,nt,nt,nt
N/C(Cc1cccc2ccccc12)=N\OC(=O)c1ccc(Br)o1,91.0*,-3.0,nt,nt,38.2,nt,88.8*,1.4,79.7*,3.3
O=C(CN1CCc2ccccc2C1)Nc1ccccc1C(F)(F)F,55.9*,-6.9,3.7,1.2,4.4,-3.7,74.7*,10.0,51.6*,3.8
Cn1c(=NC(=O)CS(=O)(=O)c2ccccc2)sc2ccccc21,0.6,nt,1.2,-12.9,0.8,-5.9,nt,nt,nt,nt
CCc1ccc(N/C(=N/c2nc(C)cc(C)n2)NC(C)=O)cc1,-3.8,-21.0,2.7,-7.5,-11.4,-19.5,nt,nt,nt,nt
NC(Cc1ccc(C(F)(F)F)cc1)c1csc(Nc2ccc(C(=O)c3ccccc3)cc2)n1 (stereo not drawn),36.1,nt,nt,nt,27.0,nt,nt,nt,nt,nt
CCOC(=O)C1=C[C@@H](C(C)(C)C)N(S(=O)(=O)c2ccc(C)cc2)[C@H]1c1cccc2ccccc12,-0.7,nt,nt,nt,-21.9,nt,nt,nt,nt,nt
Cc1ccc(CNC(=O)C2CCCN(S(=O)(=O)c3cnc[nH]3)C2)cc1 (stereo not drawn),1.4,-4.1,6.3,3.3,-12.6,-3.7,nt,nt,nt,nt
Cc1noc(C)c1S(=O)(=O)NCc1cccc(Cl)c1,7.9,nt,8.1,-9.7,-13.9,-8.9,nt,nt,nt,nt
O=[N+]([O-])C1=CC=C2C(=NC3(CCCCC3)N2O)C1=NCCc1ccccc1,44.2*,-0.4,nt,nt,14.2,nt,78.6*,0.7,50.4*,4.4
COc1ccc(CCNC(=O)c2[nH]c(C)c(C(C)=O)c2C)cc1,12.7,9.1,22.7,-25.7,5.1,-29.6,nt,nt,nt,nt
O=[N+]([O-])c1ccc(CNCc2cc(Cl)ccc2O)cc1,51.4*,nt,2.8,-7.9,3.7,0.4,59.9*,19.6*,19.6,11.6
Cc1cc(C)nc(OC(C(=O)O)C(OCCc2ccccc2)(c2ccccc2)c2ccccc2)n1 (stereo not drawn),98.9*,-8.5,0.5,-20.8,17.6,-27.5,126.0*,84.6*,19.7,3.0
O=[N+]([O-])c1ccc(S(=O)(=O)NNC(=S)NCCc2ccccc2)cc1,52.5*,-6.3,26.6,-6.3,-22.9,-3.7,56.1*,3.4,6.3,6.9

# Screening results deposited in PubChem by The Scripps Research Institute Molecular Screening Center.
